The results in this text go back to ChEMBL document CHEMBL4138223, “Structure-activity relationships for inhibitors of Pseudomonas aeruginosa exoenzyme S ADP-ribosyltransferase activity” (Eur J Med Chem, 2018).

The first assay addresses T1, Exoenzyme S (Pseudomonas aeruginosa, UniProt Q93SQ1).
T1 sequence (Q93SQ1 whole entry): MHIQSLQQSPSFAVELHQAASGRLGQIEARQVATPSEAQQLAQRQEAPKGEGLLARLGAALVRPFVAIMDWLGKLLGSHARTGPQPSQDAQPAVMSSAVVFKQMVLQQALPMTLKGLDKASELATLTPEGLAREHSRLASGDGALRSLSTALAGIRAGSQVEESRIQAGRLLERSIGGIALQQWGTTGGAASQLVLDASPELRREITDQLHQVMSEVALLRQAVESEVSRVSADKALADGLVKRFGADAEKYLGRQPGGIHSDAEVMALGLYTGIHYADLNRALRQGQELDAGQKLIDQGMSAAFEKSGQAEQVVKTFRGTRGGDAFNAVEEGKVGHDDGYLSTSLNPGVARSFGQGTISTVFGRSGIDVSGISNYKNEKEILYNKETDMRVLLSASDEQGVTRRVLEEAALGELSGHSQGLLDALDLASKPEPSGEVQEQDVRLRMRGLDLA
The assay is described as follows: Inhibition of recombinant Pseudomonas aeruginosa PAK His6-tagged ExoS ADPRT domain expressed in Escherichia coli using human GST-fused vH-Ras as substrate measured over 30 mins in presence of 14.3.3beta and epsilonNAD+ by fluorescence assay. Conditions: read-out: IC50. The method, boiled down:
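Recombinant ExoS ADPRT domain with 14-3-3 cofactor, Ras substrate and εNAD+. Read transfer of fluorescent εADP-ribose to Ras. Compounds tested at 8–10 concentrations in triplicate in three independent runs. IC50 by dose-response curve fitting.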
As for `O=C(O)/C=C\c1nc2sc3c(c2c(=O)[nH]1)CCC3`, the IC50 was determined as 15 µM.

Consider `O=C(O)/C=C/c1nc2sc3c(c2c(=O)[nH]1)CCC3`, for which the IC50 worked out at 70 µM.

`O=C(O)CCCCc1nc2sc3c(c2c(=O)[nH]1)CCC3`: the IC50 came to 53 µM.

For `O=C(O)CCC(=O)Nc1sc2c(c1C(=O)O)CCOC2`, the IC50 is above 200 µM.

In the case of `O=C(O)CCc1nc2scc(-c3ccccc3)c2c(=O)[nH]1`, the IC50 is 56 µM.

As for `O=C(O)c1ccccc1-c1nc2sc3c(c2c(=O)[nH]1)CCC3`, the IC50 came to 97 µM.

For the compound `COC(=O)CCc1nc2sc3c(c2c(=O)[nH]1)CCC3`, the IC50 was 116 µM.

For `O=C(O)CCc1ncc(C2=CCCC2)c(=O)[nH]1`, the IC50 amounted to 200 µM.

In the case of `O=c1[nH]c([C@@H]2C[C@H]2c2nn[nH]n2)nc2sc3c(c12)CCC3` (relative stereo), the IC50 came out at 233 µM.

As for `O=C(O)[C@H]1C[C@@H]1c1nc2sc3c(c2c(=O)[nH]1)CCC3` (racemic), the IC50 amounted to 10 µM.

On to `O=C(O)CCc1nc2cc3c(cc2c(=O)[nH]1)CCC3`, for which the IC50 was determined as 98 µM.

For the compound `O=C1NC(C2CC2C(=O)O)Nc2sc3c(c21)CCC3` (racemic), the IC50 stood at 138 µM.

`O=C(O)CCCc1nc2cccc(F)c2c(=O)[nH]1`: the IC50 was determined as 25 µM.

Take `O=C(O)c1ccc(-c2nc3ccccc3c(=O)[nH]2)cc1`: the IC50 was 30 µM.

In the case of `O=C(O)[C@H]1CCC[C@H]1c1nc2sc3c(c2c(=O)[nH]1)CCC3`, the IC50 was found to be 65 µM.

Turning to `O=C(O)c1ccc(-c2nc3ccccc3c(=O)[nH]2)o1`, the IC50 is 32 µM.

As for `O=C(O)COCc1nc2sc3c(c2c(=O)[nH]1)CCC3`, the IC50 came out at 72 µM.

As to `O=C(O)[C@@H](O)Cc1nc2sc3c(c2c(=O)[nH]1)CCC3`, the IC50 stood at 55 µM.

With `O=C(O)CCC(=O)Nc1sc2c(c1C(=O)O)CCCC2`, the IC50 was above 200 µM.

As to `O=C(O)C1CC1c1nc2sc3c(c2c(=O)[nH]1)CCC3` (stereo in doubt; form 1), the IC50 was determined as 6.9 µM.

Turning to `O=C(O)[C@H]1C[C@H]1c1nc2sc3c(c2c(=O)[nH]1)CCC3` (racemic), the IC50 was 190 µM.

For the compound `O=C(O)CCCc1nc2ccccc2c(=O)[nH]1`, the IC50 was in the range of 25 to 30 µM.

In the case of `O=C(O)CCc1nc2sc3c(c2c(=O)[nH]1)CCCC3`, the IC50 came out at 55 µM.

As for `O=C(O)C1CC1c1nc2sc3c(c2c(=O)[nH]1)CCC3` (stereo in doubt; form 2), the IC50 is 39 µM.

Turning to `O=C(O)CCc1nc2sc3c(c2c(=O)[nH]1)CCC3`, the IC50 was 19 to 20 µM.

On to `O=C(O)CCCc1nc2cc(F)c(F)cc2c(=O)[nH]1`, for which the IC50 was found to be 15 µM.

As to `Nc1nc(CCC(=O)O)nc2sc3c(c12)CCC3`, the IC50 was above 200 µM.

`O=C(O)[C@H](O)Cc1nc2sc3c(c2c(=O)[nH]1)CCC3`: the IC50 stood at 191 µM.

With `CS(=O)(=O)NC(=O)CCc1nc2sc3c(c2c(=O)[nH]1)CCCC3`, the IC50 turned out to be 100 µM.

Consider `O=C(O)CCc1nc2ccc3c(c2c(=O)[nH]1)CCC3`, for which the IC50 was 54 µM.

Take `O=c1[nH]c(CCCO)nc2sc3c(c12)CCC3`: the IC50 came to 52 µM.

The assay is the same for the next values; noted with them: read-out: pIC50 (converted).
Take `O=C(O)[C@H]1C[C@@H]1c1nc2sc3c(c2c(=O)[nH]1)CCC3` (racemic): the IC50 is 11.2 µM.

For `O=C(O)CCc1nc2sc3c(c2c(=O)[nH]1)CCC3`, the IC50 is 27.5 µM.

Another assay deals with T1, Exoenzyme S. Kind of assay: Inhibition of Pseudomonas aeruginosa PAK secreted full length ExoS using human GST-fused vH-Ras as substrate preincubated for 10 mins followed by epsilonNAD+ addition measured at 30 mins in presence of 14.3.3beta and epsilonNAD+ by real-time fluorescent assay. The conditions noted are these: read-out: IC50. The method, boiled down: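 Induce ExoS secretion by growing P. aeruginosa PAK overnight at 37 °C in shaken LB. Dilute to OD600 0.001 in LB with 5 mM EGTA and 20 mM MgCl2, then shake 4 h at 37 °C. Add the culture to 500 nM 14-3-3b, vH-Ras and compound in triplicate (13 concentrations, 1% DMSO). Start with εNAD+. Use PAKΔexoS as negative control. Read fluorescence kinetically at 302/410; IC50 from linear-phase velocity (% control), two independent runs.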
Take `O=C(O)/C=C\c1nc2sc3c(c2c(=O)[nH]1)CCC3`: the IC50 stood at 3.51 µM.

As to `O=C(O)[C@H]1C[C@@H]1c1nc2sc3c(c2c(=O)[nH]1)CCC3` (racemic), the IC50 was 2.36 µM.

With `O=C(O)CCCc1nc2cccc(F)c2c(=O)[nH]1`, the IC50 was determined as 7.67 µM.

Consider `O=C(O)C1CC1c1nc2sc3c(c2c(=O)[nH]1)CCC3` (stereo in doubt; form 1), for which the IC50 stood at 1.32 µM.

With `O=C(O)C1CC1c1nc2sc3c(c2c(=O)[nH]1)CCC3` (stereo in doubt; form 2), the IC50 came out at 8.31 µM.

Turning to `O=C(O)CCc1nc2sc3c(c2c(=O)[nH]1)CCC3`, the IC50 turned out to be 6.93 µM.

The assay is the same for the next values; noted with them: read-out: pIC50 (converted).
Take `O=C(O)[C@H]1C[C@@H]1c1nc2sc3c(c2c(=O)[nH]1)CCC3` (racemic): the IC50 was 2.4 µM.

The target of another assay is T2, Exoenzyme S (Pseudomonas aeruginosa) (UniProt Q93SQ1).
T2 sequence (whole entry): T1 sequence (Q93SQ1 whole entry)
Kind of assay: Inhibition of recombinant Pseudomonas aeruginosa PAK His6-tagged ExoS ADPRT domain expressed in Escherichia coli at 100 uM using human GST-fused vH-Ras as substrate measured over 30 mins in presence of 14.3.3beta and epsilonNAD+ by fluorescence assay relative to control.
Conditions: not given
Usually inhibition stands for the drop in the measured response relative to a control, in per cent. Consider `O=C(O)CCCc1nc2cc3c(cc2c(=O)[nH]1)CCCC3`, for which the inhibition was 22%.

Consider `O=C(O)CCCc1nc2ccc3c(c2c(=O)[nH]1)CCC3`, for which the inhibition is 60%.

With `O=C(O)CCc1nc2sc3c(c2c(=O)[nH]1)CCCCC3`, the inhibition is below 50%.

Consider `COC(=O)CCc1nc(OC)c2c3c(sc2n1)CCC3`, for which the inhibition came out at 25%.

For `O=C(O)c1ccccc1Cc1nc2sc3c(c2c(=O)[nH]1)CCC3`, the inhibition was determined as 50%.

As to `O=C(O)/C=C/c1nc2ccccc2c(=O)[nH]1`, the inhibition is below 50%.

Take `O=C(O)CCCCc1nc2ccccc2c(=O)[nH]1`: the inhibition turned out to be 69%.

Turning to `O=C(O)CCCc1nc2ccc([N+](=O)[O-])cc2c(=O)[nH]1`, the inhibition was 30%.

For the compound `COc1ccc2c(=O)[nH]c(CCCC(=O)O)nc2c1`, the inhibition stood at 20%.

In the case of `O=C(O)CCc1nc2sc3c(c2c(=O)[nH]1)CCOC3`, the inhibition was below 60%.

As to `O=C(O)CCc1nc2ccc3c(c2c(=O)[nH]1)CCCC3`, the inhibition was 45%.

With `O=C(O)CCc1nc2cc3c(cc2c(=O)[nH]1)CCCC3`, the inhibition stood at 27%.

`O=C(O)CCCc1nc2cc3c(cc2c(=O)[nH]1)CCC3`: the inhibition stood at 50%.

Consider `O=C(O)CCCc1nc2ccc3c(c2c(=O)[nH]1)CCCC3`, for which the inhibition stood at 30%.

For the compound `COC(=O)CCc1nc(N)c2c3c(sc2n1)CCC3`, the inhibition was 12%.
